Measured values reported in PubChem BioAssay AID449763 (Sanford-Burnham Center for Chemical Genomics, 2010).
Among all 330,000 compounds or so, about 1,100 (0.33%) were called active.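 The calls were made as follows: active = at 10 µM dose, activation of 40% or more, normalized to positive control; inactive = the rest.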 The sample as a whole holds a higher share of actives than the screen did.

Assay: activators of apoptotic CHOP UPR arm, primary screen, cell-based, CHO-CHOP luciferase reporter, luminescence, uHTS (AID 449763);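 also: 100% = tunicamycin at 10 µg/mL and 0% = DMSO alone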
Details: at 10 µM, active compounds read high, percent of tunicamycin response over DMSO baseline
In short: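 Test system: CHO-CHOP cells, stable luciferase reporter of PERK-eIF2a-CHOP signalling | Quantity: 500 CHO-CHOP cells per well | Buffer or medium: F12 plus 10% serum | Compound dosing: 10 µM single point, 0.5% DMSO | Schedule: 6 h compound treatment, 37 °C | Signal: Luciferase luminescence | Control set: Tunicamycin high control, DMSO low control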

Row | SMILES | activation
1 | COc1cccc(-c2nc3ccc(N4CCN(C)CC4)cc3[nH]2)c1 | -6.37% (inactive)
2 | Cc1cc(N2C(=O)C3CCCN3C2c2ccc(Cl)c(Cl)c2)no1 (stereo not given) | -0.781% (inactive)
3 | O=C(O)COc1ccccc1/C=C1\C(=O)NC(=O)N(CCC2=CCCCC2)C1=O | -0.189% (inactive)
4 | O=C1NC(=O)N(CCc2ccc(F)cc2)C(=O)/C1=C/C=C/c1ccccc1 | 75.4% (active)
5 | O=C1NC(=O)N(Cc2ccco2)C(=O)/C1=C\c1ccc(-c2ccc(F)cc2)o1 | 0.772% (inactive)
